Assay outcomes as filed in PubChem.
Compounds with a hit are over-represented: about 1.8% of the library has one in this group of screens.
MIN6 prolif = MIN6 beta-cell proliferation induction; MIN6 cells proliferation, ATPlite luminescence, 48 h; cells starved in 0.2% serum; 100% = growth in 10% serum; proliferation, % at 10 µM; actives 0.29% (n = 330,000); AID 2380;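 active = compounds whose signal lies at least 3.5 SD above the mean of all wells on their plate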;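 note: 0% = DMSO-treated cells in low-serum medium and 100% = 10% serum control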
FLuc inhib CS = counter-screen for luciferase assay inhibitors: firefly luciferase inhibition. actives 1.5% (n = 200,000). P08659. ATPLite firefly luciferase biochemical luminescence, 10 min. inhibition, % at 10 µM. AID 1006;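 active = inhibition above about 50% when tested at 10 µM, limit read from the data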
Target sequence (P08659 whole entry, looked up): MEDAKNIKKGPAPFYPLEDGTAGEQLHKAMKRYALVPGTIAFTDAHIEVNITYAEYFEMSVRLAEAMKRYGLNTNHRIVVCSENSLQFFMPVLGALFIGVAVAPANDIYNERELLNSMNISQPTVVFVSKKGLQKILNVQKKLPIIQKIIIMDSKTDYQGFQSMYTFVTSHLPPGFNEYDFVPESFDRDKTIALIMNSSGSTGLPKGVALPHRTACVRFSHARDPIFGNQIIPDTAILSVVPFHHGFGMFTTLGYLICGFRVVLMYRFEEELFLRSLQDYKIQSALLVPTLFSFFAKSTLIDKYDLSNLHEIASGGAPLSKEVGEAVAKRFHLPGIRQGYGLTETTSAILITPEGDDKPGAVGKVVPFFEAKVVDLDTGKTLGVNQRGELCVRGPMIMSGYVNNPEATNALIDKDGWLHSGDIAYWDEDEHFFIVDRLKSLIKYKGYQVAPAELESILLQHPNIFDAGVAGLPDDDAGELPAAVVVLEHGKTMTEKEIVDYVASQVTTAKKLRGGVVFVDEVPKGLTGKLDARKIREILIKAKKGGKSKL
TRAIL sens C8 = sensitizes caspase-8 expressing cells to TRAIL; NB7+C8 cells + TRAIL, ATPlite viability luminescence; inhibition (viability loss, TRAIL sensitization), % at 10 µM; actives 1% (n = 360,000); AID 624354;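 active = compounds causing at least 50% loss of cell viability in the single-dose screen, relative to plate controls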
FLuc stim CS = affects firefly luciferase, flagging false hits in luciferase stimulation screens. P08659. ATPlite luciferase biochemical, luminescence, 10 min; 0 = ATP-free wells, 1 = DMSO control. 200,000 tested, under 10 active. activation factor at 10 µM. AID 1027;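 active = luciferase activation factor, scaled between plate controls, of at least 2 with compound at 10 µM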
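Assay system: Luciferase/luciferin detection reagent, cell-free biochemical luciferase assay / Read-out: luciferase activation / Benchmarks: No-ATP low control, compound-free enzyme-plus-ATP high control / Medium: PBS buffer for ATP / Detection: luminescence measurement of luciferase light output / Schedule: 10 min at ambient temperature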
iPSC survival up = hiPSC single-cell survival enhancement. survival enhancement, % at 20 µM. ATPlite luminescence; 100% = ROCK inhibitor wells, 0% = DMSO. actives 0.044% (n = 360,000); in the data active = survival enhancement above about 18%;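 note: cells exposed to compounds for 16 hours before the ATP read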
PPC-1+TRAIL kill = compounds killing PPC-1 cancer cells with TRAIL present (potentiator screen, no TRAIL-free arm); actives 0.41% (n = 220,000); cell killing (% activity), % at 4 µM or 5 µM; AID 1443; PPC-1 cells + TRAIL, ATPLite viability luminescence;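 active = cell killing above 50% in the first pass at 4 µM, then a duplicate retest at 5 µM averaging 50% or more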;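 note: plate controls were cells with TRAIL plus DMSO for no effect and medium-only wells lacking cells for full effect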
Starred values were filed as active, the others as inactive; x = no result shown.

SMILES	MIN6 prolif	FLuc inhib CS	TRAIL sens C8	FLuc stim CS	iPSC survival up	PPC-1+TRAIL kill
COc1ccc(C(=O)NNC(=S)Nc2ccccc2)cc1	2	57*	27	0.4	0	22
CCCCn1c(CCl)nc2cc(S(=O)(=O)N3CCOCC3)ccc21	-6	x	69*	x	0	x
CCOC(=O)c1nnn2c1nc(Nc1cccc(C(F)(F)F)c1)c1ccccc12	-1	x	59*	x	-1	18
COC(=O)c1ccc(C23CC4(C2)[C@H](CN(CC2CCCCC2)[C@@H]4c2ccccc2)C3c2ccc(C(F)(F)F)cc2)cc1 (some centres undefined)	-7	x	x	x	x	-1
Nc1ccc2nc(-c3cccc(-c4nc5ccc(N)cc5[nH]4)n3)[nH]c2c1	-3	x	20	x	0	x
O=C(N/N=C\c1ccc(CNS(=O)(=O)c2ccc(Cl)cc2)o1)C(=O)Nc1ccc(Oc2ccccc2)cc1	x	-7	54*	1.1	-2	1
CN(CCOc1ccc(-c2ccn(S(=O)(=O)c3c(Cl)cccc3Cl)n2)cc1)c1ccccn1	-4	-11	0	1.1	19*	15
Cc1ccnc(NC(=O)c2oc3ccccc3c2C)c1	-7	x	66*	x	0	x
CCOC(=O)c1sc2nc[nH]c(=O)c2c1C	4	-6	-7	1.1	-3	-1
COc1ccccc1N1CCN(C(=O)CSc2ncccc2-c2nc3ccccc3[nH]2)CC1	-2	-1	-6	1	2	8
COc1ccccc1Sc1nc(-c2ccccn2)ncc1OC	1	-7	-2	1.1	23*	-1
O=c1c2ccccc2sc2ccc(C#CC3(O)CCCCC3)cc12	-9	x	93*	x	-4	x
COc1ccccc1-c1cc2nc(-c3ccccc3)cc(N3CCN(C(=O)c4ccco4)CC3)n2n1	x	x	75*	x	-1	x
C/C(Cn1nnc([N+](=O)[O-])n1)=N\NC(=O)c1ccc(O)cc1O	0	1	45	1	0	34
COc1ccc(-c2cc(C)nc3c(-c4ccccc4)cnn23)cc1	x	51*	32	0.5	-1	28
N/C(=N\OC(=O)C1CCCCC1)c1ccccn1	-3	72*	5	0.3	-3	9
COc1cccc(C(=O)O/N=C(\N)c2ccccn2)c1	-4	x	79*	x	0	x
COc1cccc(C(=O)Nc2nnc(SCC(=O)NC3CCCC3)s2)c1	-5	x	57*	x	-1	x
Cc1ccc(-c2noc(-c3cc4ccccc4oc3=O)n2)cc1	3	1	7	1	0	15
CCOc1ccc(C2CC(=O)NC2=O)cc1 (centres undefined)	-2	x	8	x	3	x
COc1ccc(O)c(/C=N/N=C2/C(=O)Nc3ccccc32)c1	-4	81*	16	0.2	-3	3
Cc1cccc(/C=C/C(=O)c2ccc([N+](=O)[O-])o2)c1	-7	x	33	x	-2	x
O=C(Nc1nc2ccccc2s1)c1cnccn1	-2	59*	34	0.4	-2	37
O=C(COc1ccccc1[N+](=O)[O-])Nc1ccc2c(c1)OCO2	-3	58*	23	0.4	0	41
C=C(C)CN1C(=O)C2(OCCO2)c2cc(Br)ccc21	4	x	0	x	1	x
SMILES	MIN6 prolif	FLuc inhib CS	TRAIL sens C8	FLuc stim CS	iPSC survival up	PPC-1+TRAIL kill
COc1cc(/C=N/Nc2cccc3cccnc23)cc(OC)c1O	-6	86*	43	0.1	-3	15
CCOc1cc(NC(=O)CCl)c(OCC)cc1NC(=O)CCl	-6	x	91*	x	0	16
Nc1nc(N)c2c(ccc3nccc32)[nH]1	-2	x	80*	x	1	40
Cc1ccc(/C=N/NC(=O)c2n[nH]c3c2CCCC3)cc1	-4	x	17	x	-1	4
Cc1ccc2c(c1)-c1ncc(C(=O)c3cc(Br)ccc3O)cc1CO2	-5	-5	x	1	x	19
CC(OC(=O)c1ccc2c(c1)OCCO2)C(=O)c1ccccc1 (centres undefined)	-3	x	26	x	-1	x
CCCN1CCN(C(=O)Cn2nc(CC)n3c(cc4sccc43)c2=O)CC1	-1	x	-4	x	1	x
CCN(CC)C(=O)Cn1cc(C(=O)C(=O)Nc2ccc3c(c2)OCO3)c2ccccc21	x	x	21	x	-3	x
Clc1ccc2nc(-c3ccc(Br)s3)cn2c1	-5	78*	59*	0.2	-3	40
O=C(NC(=S)NC1CCCCC1)c1ccccc1[N+](=O)[O-]	-1	x	-1	x	0	x
N/C(=N\OC(=O)C1CCCCC1)c1ccncc1	-1	10	0	0.9	-1	-5
Clc1ccc(/C=N/Nc2nnc(Cl)c3ccccc23)cc1	-4	42	27	0.6	-2	22
N#Cc1ccccc1OCC(=O)OCCCOC(=O)COc1ccccc1C#N	-3	x	-21	x	0	x
CCOc1ccc(C(=O)Nc2cc(C)c3c(=O)oc4ccccc4c3n2)cc1	4	-2	56*	1	-1	16
CC(=O)Nc1cc2c(cc1Cl)-c1ccccc1C2O (centres undefined)	x	x	-6	x	-1	x
Cc1ccc(-c2cc(C(=O)N3CCOCC3)no2)cc1	-6	x	69*	x	0	x
CCCNC(=O)C1(C)CCCN(C/C=C/c2ccccc2)C1 (centres undefined)	x	x	-26	x	0	x
Clc1ccc(-c2nnc(NC3=NCCCCC3)o2)cc1	-3	78*	47	0.2	-4	48
Cc1ccc(/C=C/c2nnc(-c3cccs3)o2)cc1	0	51*	21	0.5	2	16
Cc1ccccc1S(=O)c1ccccc1C(=O)O (centres undefined)	-2	x	2	x	0	-2
O=C(/C=C/c1ccc(Cl)c([N+](=O)[O-])c1)Nc1cccnc1	0	3	-9	1	0	4
Cc1cc(C)c(NC(=O)CCCCCNC2CCCCC2)c(C)c1	0	x	-13	x	-1	x
COc1ccc(-c2cc3nc[nH]c(=O)c3s2)cc1	-5	72*	61*	0.3	-6	48
Cc1nc2ccccc2cc1C(=O)N/N=C/c1cccc([N+](=O)[O-])c1	0	-5	0	1.1	0	20
Cc1c(C(=O)NCc2ccccc2CN2CCCC2)oc2ccc(F)cc12	-7	x	-4	x	0	x
COc1cccc(C(=O)O/N=C(\N)c2ccncc2)c1OC	-2	13	5	0.9	1	12
O=C(c1ccc(Br)o1)N1CCc2ccccc21	-1	54*	x	0.5	x	30
CCOC(=O)N1C2=NC(C(=O)OC)=C(C(=O)OC)[C@@H]3N(C)c4ccccc4[C@]23C[C@H]1C(=O)OC	-6	x	9	x	1	12
